Data from ChEMBL document CHEMBL1148785, “Second generation tetrahydroquinoline-based protein farnesyltransferase inhibitors as antimalarials” (J Med Chem, 2007).

Assays:
Plasmodium falciparum [1] = assay: Inhibition of Plasmodium falciparum protein farnesyltransferase at 5 nM by scintillation proximity assay
Plasmodium falciparum [2] = assay: Antimalarial activity against Plasmodium falciparum K1; assay type: functional; conditions: Plasmodium falciparum, K1; read-out: ED50 (the source's name)
Summary of the method: (§1)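 Asynchronous culture in type A+ erythrocytes at 0.5% parasitemia and 0.5% hematocrit, grown in RPMI-1640 with 20% heat-inactivated human A+ plasma. Compound was serially diluted from a top final 5 µM, with DMSO vehicle as 100% growth. Plates ran 48 h at 37 °C under 5% CO2/5% O2/90% N2, then [3H]-hypoxanthine (0.3 µCi) for 24 h. Filter-harvested counts were corrected for the uninfected-RBC background. ED50 by linear regression; duplicates averaged.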

Plasmodium falciparum [3] = assay: Inhibition of Plasmodium falciparum protein farnesyltransferase at 0.5 nM by scintillation proximity assay
Plasmodium falciparum [4] = assay: Antimalarial activity against Plasmodium falciparum 3D7; assay type: functional; conditions: Plasmodium falciparum, 3D7; read-out: ED50 (the source's name); summary of the method: as §1
Plasmodium falciparum [5] = assay: Inhibition of Plasmodium falciparum protein farnesyltransferase at 50 nM by scintillation proximity assay

| SMILES | inhibition (Plasmodium falciparum [1]) | EC50 (Plasmodium falciparum [2]) | inhibition (Plasmodium falciparum [3]) | EC50 (Plasmodium falciparum [4]) | inhibition (Plasmodium falciparum [5]) |
| --- | --- | --- | --- | --- | --- |
| Cn1cnc(S(=O)(=O)N(Cc2cccc3nsnc23)C2Cc3cc(C#N)ccc3N(Cc3cncn3C)C2)c1 (stereo not given) | 94% | 230 nM | 18% | 60 nM | 99% |
| Cn1cnc(S(=O)(=O)N(Cc2ccc(S(C)(=O)=O)cc2)C2Cc3cc(C#N)ccc3N(Cc3cncn3C)C2)c1 (stereo not given) | 99% | 10 nM | 82% | 6 nM | 100% |
| Cn1cncc1CN1CC(N(CCn2ccc3ccccc32)S(=O)(=O)c2ccccn2)Cc2cc(C#N)ccc21 (stereo not given) | 79% | 400 nM | 10% | 370 nM | 98% |
| CN(CCCCN(C1Cc2cc(C#N)ccc2N(Cc2cncn2C)C1)S(=O)(=O)c1ccccn1)C(=O)OC(C)(C)C (stereo not given) | 78% | 270 nM | 27% | 320 nM | 98% |
| COCCCN(C1Cc2cc(C#N)ccc2N(Cc2cncn2C)C1)S(=O)(=O)c1ccccn1 (stereo not given) | 64% | 1000 nM | 18% | 230 nM | 93% |
| Cn1cncc1CN1CC(N(Cc2cccc3nsnc23)S(=O)(=O)c2ccccn2)Cc2cc(C#N)ccc21 (stereo not given) | 31% | 98 nM | 12% | 175 nM | 85% |
| CCN(C1Cc2cc(-c3ccccc3)ccc2N(Cc2cncn2C)C1)S(=O)(=O)c1cn(C)cn1 (stereo not given) | 29% | > 5000 nM | 10% | 5000 nM | 86% |
| C=C(C)C(=O)N1CCC(CN(C2Cc3cc(C#N)ccc3N(Cc3cncn3C)C2)S(=O)(=O)c2ccccn2)CC1 (stereo not given) | 31% | 60 nM | 92% | 50 nM | 100% |
| COC(=O)N1CCC(CN(C2Cc3cc(C#N)ccc3N(Cc3cncn3C)C2)S(=O)(=O)c2cn(C)c(C)n2)CC1 (stereo not given) | 96% | 75 nM | 39% | 60 nM | 100% |
| CCOC(=O)N1CCC(CN(C2Cc3cc(C#N)ccc3N(Cc3cncn3C)C2)S(=O)(=O)c2cn(C)cn2)CC1 (stereo not given) | 96% | 7 nM | 49% | 14 nM | 98% |
| COC(=O)N1CCC(CN(C2Cc3cc(C#N)ccc3N(Cc3cncn3C)C2)S(=O)(=O)c2cc(C)cs2)CC1 (stereo not given) | 86% | 140 nM | 25% | 62 nM | 99% |
| CN(C)C(=O)N1CCC(CN(C2Cc3cc(C#N)ccc3N(Cc3cncn3C)C2)S(=O)(=O)c2ccccn2)CC1 (stereo not given) | 35% | 11.5 nM | 94% | 13 nM | 100% |
| COC(=O)c1cccc(CN(C2Cc3cc(C#N)ccc3N(Cc3cncn3C)C2)S(=O)(=O)c2ccccn2)n1 (stereo not given) | 94% | 900 nM | 66% | 600 nM | 96% |

The remaining compounds from weak to strong by EC50 (Plasmodium falciparum [2]), led by results:

| inhibition (Plasmodium falciparum [1]) | EC50 (Plasmodium falciparum [2]) | inhibition (Plasmodium falciparum [3]) | EC50 (Plasmodium falciparum [4]) | inhibition (Plasmodium falciparum [5]) | SMILES |
| --- | --- | --- | --- | --- | --- |
| 10% | 3600 nM | 8% | 360 nM | 62% | CN(C)S(=O)(=O)N(Cc1ccccc1F)C1Cc2cc(C#N)ccc2N(Cc2cncn2C)C1 (stereo not given) |
| 46% | 1320 nM | 17% | 1740 nM | 88% | Cn1cncc1CN1CC(N(Cc2cccc3cccnc23)S(=O)(=O)c2ccccn2)Cc2cc(C#N)ccc21 (stereo not given) |
| 22% | 1000 nM | 13% | 900 nM | 66% | COc1ccc(S(=O)(=O)N(Cc2ccccc2F)C2Cc3cc(C#N)ccc3N(Cc3cncn3C)C2)cc1 (stereo not given) |
| 20% | 890 nM | 0% | 490 nM | 92% | Cn1cnc(S(=O)(=O)N(Cc2ncoc2-c2ccccc2)C2Cc3cc(C#N)ccc3N(Cc3cncn3C)C2)c1 (stereo not given) |
| 87% | 350 nM | 37% | 375 nM | 99% | COC(=O)CN(C1Cc2cc(-c3ccccc3)ccc2N(Cc2cn(C)cn2)C1)S(=O)(=O)c1cn(C)cn1 (stereo not given) |
| 91% | 350 nM | 12% | 355 nM | 99% | Cn1cnc(S(=O)(=O)N(CCOc2cccc3c2OCCO3)C2Cc3cc(C#N)ccc3N(Cc3cncn3C)C2)c1 (stereo not given) |
| 17% | 55 nM | 89% | 75 nM | 96% | CC(C)S(=O)(=O)N1CCC(CN(C2Cc3cc(C#N)ccc3N(Cc3cncn3C)C2)S(=O)(=O)c2ccccn2)CC1 (stereo not given) |
| 98% | 1.8 nM | 54% | 1.8 nM | 99% | Cn1cnc(S(=O)(=O)N(CCn2cccc2)C2Cc3cc(C#N)ccc3N(Cc3cncn3C)C2)c1 (stereo not given) |
